SMILES strings stand for the structures. Like-named read-outs stand apart in the source and are kept apart here.

We go through ten compounds from article PMC9535927 (The Biochemical journal, 2020).

Series [1] has as its system ASCT2. The format is cell-based, rat/human.
Series [2] has as its target ASCT2. The conditions noted are these: read-out: Ki (competes with alanine for the substrate binding site); cited from earlier work.
Series [3] concerns the target T1, ASCT2 (Homo sapiens, UniProt Q15758).
T1 sequence (Q15758 1-541): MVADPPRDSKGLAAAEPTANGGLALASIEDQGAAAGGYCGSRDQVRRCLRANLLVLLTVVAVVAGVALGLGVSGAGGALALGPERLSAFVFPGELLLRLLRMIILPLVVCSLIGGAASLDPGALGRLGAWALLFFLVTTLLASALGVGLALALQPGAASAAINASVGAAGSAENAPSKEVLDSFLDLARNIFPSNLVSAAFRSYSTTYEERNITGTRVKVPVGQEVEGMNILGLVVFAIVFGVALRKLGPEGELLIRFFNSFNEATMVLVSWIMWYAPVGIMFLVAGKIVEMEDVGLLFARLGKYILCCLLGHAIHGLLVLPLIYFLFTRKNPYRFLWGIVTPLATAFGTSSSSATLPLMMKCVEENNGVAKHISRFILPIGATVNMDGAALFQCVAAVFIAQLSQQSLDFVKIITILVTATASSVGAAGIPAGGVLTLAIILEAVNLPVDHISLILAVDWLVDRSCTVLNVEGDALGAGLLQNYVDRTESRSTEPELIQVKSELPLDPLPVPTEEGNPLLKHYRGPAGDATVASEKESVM
The series is described as follows: Radiotracer flux: 14C BMAA uptake in ASCT2-transfected MDCK-II cell monolayers. The format is cell-based. In short, it runs like this: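 ASCT2-transfected MDCK-II cells grown as monolayers on transwell membranes, assayed 48 h after transfection. After washing, 2 mM 14C BMAA was applied apically for 5 min. Apical and basolateral solutions were then aspirated and both sides washed. Cells were extracted in acetonitrile:water (50:50) and the extract counted by liquid scintillation. Uptake is given as pmol/min/cm2 and compared with non-ASCT2-expressing control cells.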

The next series concerns the target T2, rASCT2 (Rattus norvegicus, UniProt D3ZJ25).
T2 sequence (D3ZJ25 1-555): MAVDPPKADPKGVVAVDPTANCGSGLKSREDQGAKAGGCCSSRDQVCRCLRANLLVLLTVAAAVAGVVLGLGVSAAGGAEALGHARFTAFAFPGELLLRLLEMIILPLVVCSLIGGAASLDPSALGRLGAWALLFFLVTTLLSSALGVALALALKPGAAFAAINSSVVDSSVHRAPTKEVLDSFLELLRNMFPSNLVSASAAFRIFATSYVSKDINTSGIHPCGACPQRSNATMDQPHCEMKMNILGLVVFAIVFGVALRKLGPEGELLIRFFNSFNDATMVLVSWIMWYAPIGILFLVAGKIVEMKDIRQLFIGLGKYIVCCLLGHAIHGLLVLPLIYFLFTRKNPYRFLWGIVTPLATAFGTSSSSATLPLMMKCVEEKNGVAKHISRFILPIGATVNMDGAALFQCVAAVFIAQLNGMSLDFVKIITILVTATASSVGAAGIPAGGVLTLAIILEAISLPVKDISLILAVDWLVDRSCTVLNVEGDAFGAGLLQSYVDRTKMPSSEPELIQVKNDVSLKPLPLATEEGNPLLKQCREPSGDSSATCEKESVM
The series is described as follows: Glutamine uptake fluorescence assay. The format is cell-based.

Series [4] can be described thus: Proton ionisation constants. The conditions noted are these: pH 7.4. The format is physicochemical.
For series [5] the following is noted: cited from earlier work.
[6] abbreviates: 4 mM (D-2,3-DAP: up to 4 mM), pH 7.40.
Setting [7] is: 2 mM, pH 7.40, intracellular SCN-.

`NC[C@@H](N)C(=O)O` [D-2,3-DAP]: the “current elicited on application to ASCT2-expressing cells” value (from here on “current elicited on application”) with ASCT2 [1] (setting [6]) is given as “did not produce any current”.
What is called Ki is a measure of affinity in units of concentration, obtained from inhibition or displacement. Regarding `O=C(O)[C@@H]1C[C@@H](Cc2ccc(-c3ccccc3)cc2)CN1` [BPP, (R)-γ-(4-biphenylmethyl)-L-proline], the Ki on ASCT2 [2] is 3000 nM.
On to `CNC[C@H](N)C(=O)O` [BMAA, β-N-Methylamino-L-Alanine], for which, in the series with ASCT2 [1] (pH 7.40, V = 0 mV), the “inward current relative to the maximum anion current induced by L-alanine” value is “less than 20%”. In addition, the “uptake of 14C BMAA” value on ASCT2 [3] (2 mM, control cells (non-ASCT2 expressing)) came out at 163 ± 36 pmol/min/cm^2. For the same compound, the “transport rate by ASCT2, fold lower than L-glutamine” value on ASCT2 [3] (if transported at all, inferred from sensitivity of uptake assay) is reported as “at least 10 fold”.
For `NCCC[C@H](N)C(=O)O` [L-ornithine], in the series with ASCT2 [1] (setting [6]), the “current elicited on application” value is recorded as “not significantly different from zero”.
For `NC[C@H](N)C(=O)O` [L-DAP, L-2,3-diaminopropionic acid], the “direction of evoked current at low pH” value in the series on ASCT2 [1] (2 mM, extracellular pH below 6.50, V = 0 mV) is listed as “outwardly directed”. Also, the “current elicited on application” value with ASCT2 [1] (setting [7]) is on record as “elicited an inwardly-directed current”. For the same compound, in the series on ASCT2 [1] (extracellular 140 mM NaCl, intracellular 130 mM NaSCN, pH 7.4), the “apparent valence from slope of log(Km) vs. voltage” value is given as 0.21 ± 0.04. Also, the “decrease in fluorescence emission in the Venus range (glutamine uptake)” value (shortened to “decrease in fluorescence emission”) at rASCT2 (500 μM glutamine plus 2 mM test compound) was found to be 1.00 ± 1.14%. The “protonation of the α-amino group” value in series [4] stood at 20%. For the same compound, the “pKa of the α-amino group” value in series [5] is 6.7.
Regarding `N[C@@H](COCc1ccccc1)C(=O)O` [benzylserine], the “decrease in fluorescence emission” value on rASCT2 (500 μM glutamine plus 5 mM test compound) came to 2.70 ± 1.25%.
Consider `NCCCC[C@H](N)C(=O)O` [L-lysine], for which the “current elicited on application” value in the series on ASCT2 [1] (setting [6]) is listed as “not significantly different from zero”.
For the compound `NCC[C@H](N)C(=O)O` [L-DAB, L-2,4-diaminobutyric acid], the “current elicited on application” value in the series on ASCT2 [1] (setting [7]) is on record as “produced an inward current, however, with smaller magnitude than that generated by L-DAP”.
Regarding `NC(=O)CC[C@H](N)C(=O)O` [glutamine], the “decrease in fluorescence emission” value at rASCT2 (500 μM glutamine applied externally alone) worked out at 11.2 ± 0.89%.
For `NC(=O)CCCC(N)C(=O)O` (centres unmarked) [homoglutamine], the “current elicited on application” value in the series with ASCT2 [1] (pH 7.4) is reported as “outward current”.
